Measured values of several laboratories.
Lines come from different studies, so protocols differ.
Organism: Acinetobacter baumannii
Observed: microbial growth

SMILES	assay	system	conditions	MIC
O=C(CCc1ccc(O)c(O)c1)NCCCCCCCC[P+](c1ccccc1)(c1ccccc1)c1ccccc1.[Br-]	broth dilution	ATCC19606	18 h	> 32 µg/mL
N=C(N)c1ccc(OCCC(CCOc2ccc(C(=N)N)cc2)c2ccccc2)cc1 (centres unmarked)	broth dilution	ATCC17978	–	> 200 µg/mL
O=C(Nc1ccc2c(c1)OC(F)(F)O2)Nc1ccc(Cl)c(C(F)(F)F)c1	–	DSM30007	–	> 100 µM
Cc1nc(Cl)c2c(c1O)C(=O)C1=C(O)[C@]3(O)C(=O)C(C(N)=O)=C(O)[C@@H](N(C)C)[C@@H]3C[C@@H]1C2.Cl	broth dilution	ATCC19606	–	4 µg/mL
CN[C@@H]1[C@@H](O)[C@@H](O[C@@H]2[C@@H](O)[C@H](O[C@H]3OC(CNCCO)=CC[C@H]3N)[C@@H](N)C[C@H]2NC(=O)[C@@H](O)CCN)OC[C@]1(C)O	–	–	–	2 µg/mL
N=C(N)c1ccc(OCc2ccccc2COc2ccc(C(=N)N)cc2)cc1	broth dilution	ATCC17978	–	> 200 µg/mL
O=C(CCCCCCCC[P+](c1ccccc1)(c1ccccc1)c1ccccc1)Nc1ccc(O)c(O)c1.[Br-]	broth dilution	ATCC19606	18 h	> 32 µg/mL
C[C@@H](O)[C@H]1C(=O)N2C(C(=O)O)=C(S[C@@H]3CN[C@H](C(=O)N(C)C)C3)[C@H](C)[C@H]12	broth dilution	ATCC19606	–	0.5 µg/mL
O=C(Nc1ccc(F)c(Cl)c1)c1cc(Cl)ccc1O	broth dilution	BAA1605	–	> 64 µg/mL
CCCCCCC/C=C/C(=O)N1C(=O)/C(=C(/C)O)C(=O)C1Cc1ccc(OC(C)(C)C)cc1 (centres unmarked)	–	ATCC19606	–	> 200 µg/mL
O=C(O)c1ccc(-n2cc(/C=N/Nc3cccc(F)c3)c(-c3ccc4ccccc4c3)n2)cc1	–	ATCCBAA1605	–	25 µg/mL
NC1CCc2c1[nH]c1ccc(Cl)c(Cl)c21 (centres unmarked)	broth dilution	ATCC19606	–	8 µg/mL
O=C(O)c1ccc(-n2cc(/C=N/Nc3ccc(Br)cc3)c(-c3cccc(F)c3)n2)cc1	–	ATCCBAA1605	–	6.25 µg/mL
CN(C)Cc1ccc2c(N(C)C)c3c(c(O)c2c1)C(=O)C1=C(O)[C@]2(O)C(=O)C(C(N)=O)=C(O)[C@@H](N(C)C)[C@@H]2C[C@@H]1C3	broth dilution	ATCC19606	–	1 µg/mL
CCCCCCC/C=C/C(=O)N1C(=O)/C(=C(\O)c2ccncc2)C(=O)C1CC(C)C (centres unmarked)	–	ATCC19606	–	> 200 µg/mL
CC(C)CNc1nc(Cl)c2c(c1O)C(=O)C1=C(O)[C@]3(O)C(=O)C(C(N)=O)=C(O)[C@@H](N(C)C)[C@@H]3C[C@@H]1C2.Cl.Cl.Cl	broth dilution	ATCC19606	–	2 µg/mL
CN(C)c1ccc(-c2ccc3cc4c(c(O)c3c2)C(=O)C2=C(O)[C@]3(O)C(=O)C(C(N)=O)=C(O)[C@@H](N(C)C)[C@@H]3C[C@@H]2C4)cc1	broth dilution	ATCC19606	–	32 µg/mL
